Laboratory results: ChEMBL document CHEMBL3526123, “Hepatobiliary disposition of 17-OHPC and taurocholate in fetal human hepatocytes: a comparison with adult human hepatocytes” (Drug Metab Dispos, 2013)
One block for each compound: values may come before it.

Columns and labels:
Hepatocyte [1] = assay: Total drug uptake in sandwich-cultured human adult hepatocytes assessed per mg protein at 1 uM after 20 mins in presence of rifampin by liquid scintillation counting method; format: ADME, cell-based
Method in brief: (§1)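 Sandwich-cultured hepatocytes received 1 µM radiolabeled test compound in HBSS at 37°C, with or without cyclosporine A, verapamil or rifampin. After an ice-cold wash, efflux was started with Ca2+/Mg2+-free HBSS for 20 min. Media and lysates were counted by liquid scintillation. Total uptake is expressed as pmol/mg protein (Bradford), mean ± S.D.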

Hepatocyte [2] = assay: Total drug uptake in sandwich-cultured human adult hepatocytes assessed per mg protein at 1 uM after 20 mins in presence of cyclosporine A by liquid scintillation counting method; format: ADME, cell-based; method in brief: as §1
Hepatocyte [3] = assay: Total drug uptake in sandwich-cultured human adult hepatocytes assessed per mg protein at 1 uM after 20 mins in absence of rifampin by liquid scintillation counting method; format: ADME, cell-based; method in brief: as §1
Hepatocyte [4] = assay: Total drug uptake in sandwich-cultured human adult hepatocytes assessed per mg protein at 1 uM after 20 mins in absence of verapamil by liquid scintillation counting method; format: ADME, cell-based; method in brief: as §1
Hepatocyte [5] = assay: Total drug uptake in sandwich-cultured human adult hepatocytes assessed per mg protein at 1 uM after 20 mins in presence of verapamil by liquid scintillation counting method; format: ADME, cell-based; method in brief: as §1
Hepatocyte [6] = assay: Total drug uptake in sandwich-cultured human fetal hepatocytes assessed per mg protein at 1 uM after 20 mins in absence of verapamil by liquid scintillation counting method; format: ADME, cell-based; method in brief: as §1
Hepatocyte [7] = assay: Total drug uptake in sandwich-cultured human adult hepatocytes assessed per mg protein at 1 uM after 20 mins in absence of cyclosporine A by liquid scintillation counting method; format: ADME, cell-based; method in brief: as §1
Hepatocyte [8] = assay: Total drug uptake in sandwich-cultured human fetal hepatocytes assessed per mg protein at 1 uM after 20 mins in presence of rifampin by liquid scintillation counting method; format: ADME, cell-based; method in brief: as §1
Hepatocyte [9] = assay: Total drug uptake in sandwich-cultured human fetal hepatocytes assessed per mg protein at 1 uM after 20 mins in absence of rifampin by liquid scintillation counting method; format: ADME, cell-based; method in brief: as §1
Hepatocyte [10] = assay: Total drug uptake in sandwich-cultured human fetal hepatocytes assessed per mg protein at 1 uM after 20 mins in absence of cyclosporine A by liquid scintillation counting method; format: ADME, cell-based; method in brief: as §1
Hepatocyte [11] = assay: Total drug uptake in sandwich-cultured human fetal hepatocytes assessed per mg protein at 1 uM after 20 mins in presence of cyclosporine A by liquid scintillation counting method; format: ADME, cell-based; method in brief: as §1
Hepatocyte [12] = assay: Total drug uptake in sandwich-cultured human fetal hepatocytes assessed per mg protein at 1 uM after 20 mins in presence of verapamil by liquid scintillation counting method; format: ADME, cell-based; method in brief: as §1
Hepatocyte [13] = assay: Drug accumulation in sandwich-cultured human fetal hepatocytes assessed per mg protein under Ca2+/Mg2+ conditions; format: ADME, cell-based
Bile salt export pump [14] = target: T1, Bile salt export pump (Homo sapiens, UniProt O95342); assay: Inhibition of ABCB11-mediated taurocholate efflux in sandwich-cultured human adult hepatocytes at 5 to 100 uM; format: ADME, cell-based, Hepatocyte
T1 sequence (O95342 whole entry): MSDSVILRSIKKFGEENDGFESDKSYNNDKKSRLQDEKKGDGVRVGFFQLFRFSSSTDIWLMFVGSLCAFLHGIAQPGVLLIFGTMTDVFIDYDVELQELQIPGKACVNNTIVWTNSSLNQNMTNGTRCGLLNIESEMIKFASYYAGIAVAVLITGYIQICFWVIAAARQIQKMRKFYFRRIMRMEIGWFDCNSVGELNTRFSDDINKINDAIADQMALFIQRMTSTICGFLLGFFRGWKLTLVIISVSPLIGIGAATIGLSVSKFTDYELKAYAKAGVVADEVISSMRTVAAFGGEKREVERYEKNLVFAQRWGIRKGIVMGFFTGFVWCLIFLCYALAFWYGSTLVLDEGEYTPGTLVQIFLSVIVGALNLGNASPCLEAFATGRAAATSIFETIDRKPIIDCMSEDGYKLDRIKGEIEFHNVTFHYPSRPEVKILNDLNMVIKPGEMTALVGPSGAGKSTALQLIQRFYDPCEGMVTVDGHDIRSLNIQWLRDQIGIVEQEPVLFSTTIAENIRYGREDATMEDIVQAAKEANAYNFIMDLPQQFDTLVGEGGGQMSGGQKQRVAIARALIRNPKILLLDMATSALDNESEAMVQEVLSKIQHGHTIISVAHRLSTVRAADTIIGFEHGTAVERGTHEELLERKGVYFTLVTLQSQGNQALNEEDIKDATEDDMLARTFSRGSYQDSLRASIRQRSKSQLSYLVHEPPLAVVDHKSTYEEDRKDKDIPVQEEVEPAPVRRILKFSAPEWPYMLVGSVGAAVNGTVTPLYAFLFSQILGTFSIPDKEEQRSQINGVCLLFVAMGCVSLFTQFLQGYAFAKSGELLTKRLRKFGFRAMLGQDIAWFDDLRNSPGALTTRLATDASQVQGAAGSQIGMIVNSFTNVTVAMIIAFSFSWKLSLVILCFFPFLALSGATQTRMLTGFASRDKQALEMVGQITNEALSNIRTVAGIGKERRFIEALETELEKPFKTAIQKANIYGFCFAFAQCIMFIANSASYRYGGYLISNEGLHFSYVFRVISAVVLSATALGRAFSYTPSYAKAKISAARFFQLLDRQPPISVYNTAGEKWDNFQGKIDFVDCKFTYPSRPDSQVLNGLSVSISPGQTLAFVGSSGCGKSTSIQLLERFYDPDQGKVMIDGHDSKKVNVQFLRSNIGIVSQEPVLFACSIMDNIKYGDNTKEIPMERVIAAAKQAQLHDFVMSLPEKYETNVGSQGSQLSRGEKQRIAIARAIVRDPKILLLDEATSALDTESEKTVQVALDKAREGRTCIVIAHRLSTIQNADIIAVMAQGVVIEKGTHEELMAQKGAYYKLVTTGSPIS
Method in brief: (§2)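 Sandwich-cultured hepatocytes (Matrigel overlay) were given 1 µM [3H]taurocholic acid in standard HBSS at 37°C, with or without increasing 17-OHPC or cyclosporine A (40 µM, positive control). Efflux was run in standard versus Ca2+/Mg2+-free HBSS, with inhibitor present. Canalicular efflux is the buffer difference, set to 100% in controls. Uptake was from scintillation counts normalized to Bradford protein. Triplicates; fetal n = 4, adult n = 6.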

[15] = Cmax in adult human plasma; format: ADME, cell-free
Hepatocyte [16] = assay: Drug uptake in sandwich-cultured human adult hepatocytes at 1 uM after 20 mins in presence of warm media at 37 degC by liquid scintillation counting method; format: ADME, cell-based
Method in brief: (§3)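 Sandwich-cultured hepatocytes were loaded for 20 min in standard HBSS containing 1 µM 17-OHPC and 1 µM TCA, at 37°C or at 4°C. Cells were washed ice-cold, and efflux was started with Ca2+/Mg2+-free HBSS at the matching temperature. Media and lysates were counted by liquid scintillation and normalized to protein. Triplicate treatments.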

Bile salt export pump [17] = target: T1, Bile salt export pump; assay: Inhibition of ABCB11-mediated taurocholate efflux in sandwich-cultured human fetal hepatocytes at 0.5 to 10 uM; format: ADME, cell-based, Hepatocyte; method in brief: as §2
Hepatocyte [18] = assay: Drug uptake in sandwich-cultured human fetal hepatocytes at 1 uM after 20 mins in presence of cold media at 4 degC by liquid scintillation counting method; format: ADME, cell-based
Hepatocyte [19] = assay: Drug accumulation in sandwich-cultured human adult hepatocytes assessed per mg protein under Ca2+/Mg2+ free conditions; format: ADME, cell-based
Bile salt export pump [20] = target: T1, Bile salt export pump; assay: Inhibition of ABCB11-mediated taurocholate total uptake in sandwich-cultured human adult hepatocytes at >50 uM; format: ADME, cell-based, Hepatocyte; method in brief: as §2
Hepatocyte [21] = assay: Drug uptake in sandwich-cultured human fetal hepatocytes at 1 uM after 20 mins in presence of warm media at 37 degC by liquid scintillation counting method; format: ADME, cell-based
Hepatocyte [22] = assay: Drug excretion in sandwich-cultured human fetal hepatocytes assessed as mean biliary index; format: ADME, cell-based
Method in brief: (§4)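 Sandwich-cultured hepatocytes (Matrigel overlay, 0.233 mg/ml) were rinsed twice and equilibrated 10 min at 37°C in standard or Ca2+/Mg2+-free HBSS. 1 µM [3H]taurocholate or [3H]17-OHPC in standard HBSS was then added. Accumulation was measured by scintillation counting and normalized to Bradford protein. BEI = (accumulation with Ca/Mg − accumulation without)/accumulation with Ca/Mg × 100. Reported as mean ± S.D. across cultures.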

Hepatocyte [23] = assay: Drug excretion in sandwich-cultured human adult hepatocytes assessed as mean biliary index; format: ADME, cell-based; method in brief: as §4
Bile salt export pump [24] = target: T1, Bile salt export pump; assay: Inhibition of ABCB11-mediated taurocholate total uptake in sandwich-cultured human fetal hepatocytes at >0.5 uM; format: ADME, cell-based, Hepatocyte; method in brief: as §2
Hepatocyte [25] = assay: Drug uptake in sandwich-cultured human adult hepatocytes at 1 uM after 20 mins in presence of cold media at 4 degC by liquid scintillation counting method; format: ADME, cell-based; method in brief: as §3
Hepatocyte [26] = assay: Drug accumulation in sandwich-cultured human adult hepatocytes assessed per mg protein under Ca2+/Mg2+ conditions; format: ADME, cell-based
Hepatocyte [27] = assay: Drug accumulation in sandwich-cultured human fetal hepatocytes assessed per mg protein under Ca2+/Mg2+ free conditions; format: ADME, cell-based

Drug uptake (Hepatocyte [1]): 565 pmol
Drug uptake (Hepatocyte [2]): 494 pmol
Drug uptake (Hepatocyte [3]): 611 pmol
Drug uptake (Hepatocyte [4]): 341 pmol
Drug uptake (Hepatocyte [5]): 347 pmol
Drug uptake (Hepatocyte [6]): 263 pmol
Drug uptake (Hepatocyte [7]): 476 pmol
Drug uptake (Hepatocyte [8]): 241 pmol
Drug uptake (Hepatocyte [9]): 267 pmol
Drug uptake (Hepatocyte [10]): 284 pmol
Drug uptake (Hepatocyte [11]): 304 pmol
Drug uptake (Hepatocyte [12]): 281 pmol
SMILES: [3H]C1C2=CC(=O)C([3H])C([3H])[C@]2(C)[C@H]2CC[C@@]3(C)[C@@H](CC[C@]3(O[14C](=O)CCCCC)C(C)=O)[C@@H]2C1[3H] (some centres undefined)

Drug uptake (Hepatocyte [13]): 320 pmol
inhibition (INH) (Bile salt export pump [14]): Active
Cmax [15]: 70 nM
Drug uptake (Hepatocyte [16]): Active
inhibition (INH) (Bile salt export pump [17]): Active
Drug uptake (Hepatocyte [18]): Not Active
Drug uptake (Hepatocyte [19]): 628 pmol
inhibition (INH) (Bile salt export pump [20]): Active
Drug uptake (Hepatocyte [21]): Active
Drug excretion (Hepatocyte [22]): 7%
Drug excretion (Hepatocyte [23]): 6.2%
Cmax (Cmax in human cord blood): 20 nM
inhibition (INH) (Bile salt export pump [24]): Active
Drug uptake (Hepatocyte [25]): Not Active
Drug uptake (Hepatocyte [26]): 680 pmol
Drug uptake (Hepatocyte [27]): 294 pmol
SMILES: CCCCCC(=O)O[C@]1(C(C)=O)CC[C@H]2[C@@H]3CCC4=CC(=O)CC[C@]4(C)[C@H]3CC[C@@]21C [HYDROXYPROGESTERONE CAPROATE]

SMILES: C[C@H](CCC(=O)NCCS(=O)(=O)O)[C@H]1CC[C@H]2[C@@H]3[C@H](O)C[C@@H]4C[C@H](O)CC[C@]4(C)[C@H]3C[C@H](O)[C@]12C [TAUROCHOLIC ACID]
Drug uptake (Hepatocyte [13]): 34 pmol
Drug uptake (Hepatocyte [18]): Not Active
Drug uptake (Hepatocyte [19]): 21 pmol
Drug uptake (Hepatocyte [21]): Active
Drug uptake (Hepatocyte [26]): 85 pmol
Drug uptake (Hepatocyte [27]): 23 pmol
